Series [1] in a line: Lipophilicity, log D of the compound at pH 7.4 by shake-flask method. Conditions: buffer. It counts as physicochemical.
Series [2] deals with T1, Myeloperoxidase (Homo sapiens) (UniProt P05164).
T1 sequence (whole entry): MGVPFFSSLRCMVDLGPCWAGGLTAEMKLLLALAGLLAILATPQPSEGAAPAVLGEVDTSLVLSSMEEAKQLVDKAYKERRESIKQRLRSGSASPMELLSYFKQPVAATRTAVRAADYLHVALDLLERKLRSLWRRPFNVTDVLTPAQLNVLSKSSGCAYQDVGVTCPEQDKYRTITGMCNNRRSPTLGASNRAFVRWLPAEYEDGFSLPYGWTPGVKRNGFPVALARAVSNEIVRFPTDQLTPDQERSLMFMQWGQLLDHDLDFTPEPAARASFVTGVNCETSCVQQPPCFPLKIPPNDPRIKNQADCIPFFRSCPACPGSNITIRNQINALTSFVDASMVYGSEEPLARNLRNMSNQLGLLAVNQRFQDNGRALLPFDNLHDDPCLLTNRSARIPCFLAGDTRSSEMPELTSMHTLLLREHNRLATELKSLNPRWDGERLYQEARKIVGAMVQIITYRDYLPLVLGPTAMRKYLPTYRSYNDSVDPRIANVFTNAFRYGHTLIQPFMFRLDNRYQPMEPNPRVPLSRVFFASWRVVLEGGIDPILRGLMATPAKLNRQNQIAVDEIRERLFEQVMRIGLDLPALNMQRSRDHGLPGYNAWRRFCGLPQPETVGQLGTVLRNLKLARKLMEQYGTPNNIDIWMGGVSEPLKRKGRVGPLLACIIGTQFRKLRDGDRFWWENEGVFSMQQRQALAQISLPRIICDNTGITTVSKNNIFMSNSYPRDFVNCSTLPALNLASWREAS
Kind of series: (§1) Inhibition of peroxidase activity of MPO isolated from human polynuclear leukocytes using Amplex Red as substrate assessed as formation of resorufin measured every 20 secs by spectrophotometric analysis.

The target of series [3] is T2, Myeloperoxidase (Homo sapiens, UniProt P05164).
T2 sequence (P05164 whole entry): T1 sequence (whole entry)
The description is as §1.

Series [4] deals with T1, Myeloperoxidase (Homo sapiens). Description: Inhibition of peroxidase activity of MPO isolated from human polynuclear leukocytes using Amplex Red as substrate assessed as formation of resorufin by measuring ratio of Kinact to Ki measured every 20 secs by spectrophotometric analysis. In outline:
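Enzyme purified from human polynuclear leukocytes. Buffer: 50 mM sodium phosphate pH 7.4, 150 mM NaCl, 1 mM DTPA, 2 μM H2O2, 30 μM Amplex Red, inhibitor or DMSO. Resorufin fluorescence (ex 530/em 580) read every 20 s at room temperature. Progress curves fitted for kobs at each concentration. kinact/KI derived from the kobs versus [I] fit or slope. Geometric mean of at least two experiments.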

In series [5] the target is T2, Myeloperoxidase. Description: Irreversible inhibition of MPO in LPS-stimulated human whole blood after 4 hrs by Amplex Red/H2O2-based fluorescence plate reader analysis. In outline: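 Heparinized whole blood from healthy human volunteers, stimulated with bacterial LPS and incubated with compound for 4 h. MPO captured on anti-MPO antibody plates and washed; residual activity measured with Amplex Red and H₂O₂. IC₅₀ reported as geometric mean [90% CI].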

Series [6] in a line: Apparent permeability across RRCK cells. The conditions noted are these: dog, MDCK. Format: ADME, cell-based, Canis lupus familiaris, MDCKII-LE. Summed up: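 Passive permeability measured in Ralph−Russ canine kidney (RRCK) cells, a low-transporter line isolated from Madin−Darby canine kidney cells; reported as P_app (10⁻⁶ cm/s).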
The nature of series [7]: Fraction unbound in human plasma by equilibrium dialysis method. Format: ADME, cell-free. Summed up: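 Fraction unbound in human plasma measured by equilibrium dialysis; mean of three individual determinations.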
A general note: In equilibrium dialysis only unbound substance equilibrates across the membrane.

For a further series, the system named is Liver microsome. Description: Intrinsic apparent clearance in human liver microsomes. Format: ADME. In outline: (§2)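 Stability incubations in NADPH-supplemented human liver microsomes or cryopreserved human hepatocytes. Total apparent intrinsic clearance scaled from the in vitro half-life; microsomes reported per mg protein, hepatocytes per 10⁶ cells.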
(Liver microsomes are a subcellular fraction often used to study metabolism.)

For another series, the system named is Hepatocyte. Kind of series: Intrinsic apparent clearance in human hepatocytes assessed per 10^6 cells. Format: ADME, cell-based. Summed up:
as §2

Series [8] can be described thus: Plasma clearance in Wistar rat at 1 mg/kg, iv and 3 or 5 mg/kg, po. Format: ADME, organism-based. In outline: (§3)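 Male CD-1 mice (25−35 g), cannulated Wistar-Han rats (250 g), beagle dogs (12 kg) and cynomolgus monkeys (7 kg), fasted overnight and fed 1.0 or 2.0 h after dosing. iv 1 mg/kg in saline or 12% sulfobutyl ether β-cyclodextrin; po 3 or 5 mg/kg in 0.5% methylcellulose. Parameters calculated from plasma concentration−time data; mean ± SD for n = 3, individual values for n = 2.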

Series [9] in a line: Plasma clearance in Beagle dog at 1 mg/kg, iv and 3 or 5 mg/kg, po. Format: ADME, organism-based, Canis lupus familiaris. Summed up:
as §3

Series [10] can be described thus: Volume of distribution at steady state in Wistar rat at 1 mg/kg, iv and 3 or 5 mg/kg, po. It counts as ADME, organism-based. The conditions noted are these: in vivo, read-out: Vdss. Summed up: (§4)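 Male mice, rats, dogs and cynomolgus monkeys, fasted overnight, fed after dosing. Intravenous dose 1 mg/kg in saline or 12% sulfobutyl ether β-cyclodextrin; oral arm 3 or 5 mg/kg in 0.5% methylcellulose. Steady-state volume derived from plasma concentration−time data; mean ± SD for n = 3, individual values for n = 2.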

Series [11] can be described thus: Volume of distribution at steady state in Beagle dog at 1 mg/kg, iv and 3 or 5 mg/kg, po. The conditions noted are these: in vivo, read-out: Vdss. It counts as ADME, organism-based, Canis lupus familiaris. In outline:
as §4

A short description of series [12]: Elimination half life in Wistar rat at 1 mg/kg, iv and 3 or 5 mg/kg, po. Conditions: in vivo, read-out: beta t1/2 (converted). It counts as ADME, organism-based. In outline: as §3
A short description of series [13]: Elimination half life in Beagle dog at 1 mg/kg, iv and 3 or 5 mg/kg, po. It counts as ADME, organism-based, Canis lupus familiaris. Conditions: in vivo, read-out: beta t1/2 (converted). In outline:
as §3

The nature of series [14]: Tmax in Wistar rat at 3 or 5 mg/kg, po. Format: ADME, organism-based. The conditions noted are these: in vivo. In outline:
(§5)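 Male animals (CD-1 mice 25−35 g, cannulated Wistar-Han rats 250 g, beagle dogs 12 kg, cynomolgus monkeys 7 kg), fasted overnight and fed 1.0 or 2.0 h after dosing, water ad libitum. Oral dose 3 or 5 mg/kg in 0.5% methylcellulose. Parameters calculated from plasma concentration−time data; mean ± SD for n = 3, individual values for n = 2.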

Series [15] can be described thus: Tmax in Beagle dog at 3 or 5 mg/kg, po. It counts as ADME, organism-based, Canis lupus familiaris. The conditions noted are these: in vivo. In outline: as §5
A short description of series [16]: Oral bioavailability in Wistar rat at 3 or 5 mg/kg. Format: ADME, organism-based. Conditions: in vivo. In outline:
(§6)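 Male CD-1 mice, Wistar-Han rats, beagle dogs and cynomolgus monkeys, fasted overnight and fed after dosing. Given po at 3 or 5 mg/kg in 0.5% methylcellulose, with an iv reference dose of 1 mg/kg. Bioavailability derived from plasma concentration−time data; mean ± SD (n = 3) or individual values (n = 2).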

Series [17] can be described thus: Oral bioavailability in Beagle dog at 3 or 5 mg/kg. Format: ADME, organism-based, Canis lupus familiaris. The conditions noted are these: in vivo. In outline: as §6

Structures are written as SMILES.

What is called logD is lipophilicity at a set pH, counting ionised and neutral species. A low value points to a more hydrophilic compound. In general, Ki refers to the dissociation constant of the complex between target and ligand, obtained from inhibition or displacement. By IC50 is commonly meant the concentration that inhibits the measured activity by half. Usually Papp stands for a coefficient for how fast a substance crosses the barrier. The term fraction unbound denotes free concentration divided by total concentration. High values mean weak binding, low ones extensive binding. A word on the Tmax: it is the time at which the peak concentration occurs. The term bioavailability denotes the share of a dose that reaches the circulation, judged against a reference dose that is usually intravenous. Higher therefore signals good availability.

`COc1ccc(-c2cc(=O)[nH]c(=S)n2CCN)c(OC)c1` registered a logD in series [1] of -0.17. The pKinact in series [2] is 2.61. Also, the Ki on Myeloperoxidase [3] is 174 nM. Moreover, in series [4], the log(ratio) amounted to 4.13. In addition, the IC50 against Myeloperoxidase [5] was 500 nM. The Papp in series [6] is 3.5 ×10⁻⁶ cm/s. In [7], this compound showed a fraction unbound of 0.7. In addition, the CLH(app) in the series with Liver microsome was determined as 8.8 µL/min/mg; with Hepatocyte, 2.9 µL/min. Besides, the clearance in [8] came out at 70.3 mL/min/kg; in series [9], 13.4 mL/min/kg. Also, the Vd in [10] is 3.71 L/kg; in series [11], 3.66 L/kg. The half-life in series [12] was 66 min; in series [13] it was 342 min. Moreover, the Tmax worked out at 22.8 min in series [14] and 78 min in [15]. Besides, the values for the bioavailability in series [16] and in [17] were 91% and 84%, respectively.
In the case of `COc1ccc(-c2cc(=O)[nH]c(=S)n2CC(N)=O)c(OC)c1`, the logD in series [1] was 0.59. The pKinact in series [2] was determined as 2.41. Also, the Ki at Myeloperoxidase [3] is 372 nM. The log(ratio) in series [4] stood at 4.03. The compound also returned an IC50 at Myeloperoxidase [5] of 2600 nM. Also, the Papp in series [6] came out at 0.8 ×10⁻⁶ cm/s. For the same compound, the fraction unbound in series [7] turned out to be 0.5. Moreover, the results for the CLH(app) in the series on Liver microsome and with Hepatocyte were below 8 µL/min/mg and below 6 µL/min, respectively. For the same compound, the figures for the clearance in series [8] and in series [9] were 35.1 mL/min/kg and 1.31 mL/min/kg, respectively. Further, the Vd in [10] was determined as 1.23 L/kg; in [11], 0.3 L/kg. Besides, the values for the half-life in series [12] and in [13] were 45.6 min and 204 min, respectively. Besides, the values for the Tmax in series [14] and in series [15] were 30 min and 90 min, respectively. Moreover, the bioavailability in [16] turned out to be 76%; in [17] it was 31%.
Consider `COc1ccc(Cl)cc1-c1cc(=O)[nH]c(=S)n1CC(N)=O` [PF-06282999], for which the logD in series [1] was 0.81. Further, the pKinact in series [2] amounted to 2.43. Besides, the Papp in series [6] amounted to 1.6 ×10⁻⁶ cm/s. Further, the CLH(app) with Liver microsome was below 8 µL/min/mg; in the series on Hepatocyte, below 6 µL/min. For the same compound, the clearance in series [8] was 41.8 mL/min/kg; in [9] it was 3.39 mL/min/kg. Moreover, the figures for the Vd in [10] and in [11] were 2.13 L/kg and 0.54 L/kg, respectively. The half-life in series [12] was 45 min; in [13], 132 min. The results for the Tmax in series [14] and in [15] were 46.8 min and 42 min, respectively. Also, the bioavailability in [16] is 86%; in series [17], 75%.
In turn, `COc1ccc(-c2cc(=O)[nH]c(=S)n2CCO)c(OC)c1` showed a logD in series [1] of 1.1. For the same compound, the pKinact in [2] was found to be 2.34. In addition, the Ki on Myeloperoxidase [3] was 151 nM. The log(ratio) in series [4] was found to be 4.47. Also, at Myeloperoxidase [5], the IC50 stood at 2000 nM. Besides, in [6], the apparent permeability (Papp) is 13 ×10⁻⁶ cm/s. In addition, the fraction unbound in series [7] is 0.5. The CLH(app) in the series on Liver microsome was below 8 µL/min/mg; with Hepatocyte, below 6 µL/min. Further, the clearance in series [8] turned out to be 59.3 mL/min/kg; in series [9], 11.9 mL/min/kg. The values for the Vd in series [10] and in series [11] were 0.82 L/kg and 1.33 L/kg, respectively. Further, the half-life in series [12] is 15 min; in series [13], 318 min. Also, the Tmax in series [14] was found to be 78 min; in series [15] it was 70.2 min. The results for the bioavailability in [16] and in series [17] were 8% and 16%, respectively.
`COc1ccc(OC)c(-c2cc(=O)[nH]c(=S)n2CC(N)=O)c1`: the logD in [1] stood at 0.34. Further, the pKinact in [2] turned out to be 2.38. The Ki on Myeloperoxidase [3] is 347 nM. Besides, the log(ratio) in series [4] is 4.09. Further, at Myeloperoxidase [5], the IC50 was 1500 nM. Also, the Papp in [6] came out at 1.1 ×10⁻⁶ cm/s. The compound further yielded a fraction unbound in [7] of 0.6. In addition, the CLH(app) is below 8 µL/min/mg in the series on Liver microsome and below 6 µL/min in the series on Hepatocyte. The results for the clearance in series [8] and in series [9] were 37.6 mL/min/kg and 7.07 mL/min/kg, respectively. The figures for the Vd in [10] and in [11] were 0.83 L/kg and 1.03 L/kg, respectively. Further, the half-life in series [12] is 22.8 min; in [13] it was 168 min. The time to peak (Tmax) in series [14] was determined as 40.2 min; in [15], 37.8 min. For the same compound, the bioavailability in series [16] came out at 61%; in series [17], 100%.

For the origin of these results see ChEMBL document CHEMBL3632461 (J Med Chem, 2015).
